Experimental data taken from ChEMBL document CHEMBL3352613, “Crystal Structures and Structure-Activity Relationships of Imidazothiazole Derivatives as IDO1 Inhibitors” (ACS Med Chem Lett, 2014).

Target: Indoleamine 2,3-dioxygenase 1 (Homo sapiens, UniProt P14902)
Experiment: Inhibition of human IDO1 assessed as reduction in convertion of N-formylkynurenine to kynurenine incubated for 30 mins
Method in brief: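 IC50 values were taken as the mean of at least two independent assays.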

Sequence of Indoleamine 2,3-dioxygenase 1 (P14902 whole entry): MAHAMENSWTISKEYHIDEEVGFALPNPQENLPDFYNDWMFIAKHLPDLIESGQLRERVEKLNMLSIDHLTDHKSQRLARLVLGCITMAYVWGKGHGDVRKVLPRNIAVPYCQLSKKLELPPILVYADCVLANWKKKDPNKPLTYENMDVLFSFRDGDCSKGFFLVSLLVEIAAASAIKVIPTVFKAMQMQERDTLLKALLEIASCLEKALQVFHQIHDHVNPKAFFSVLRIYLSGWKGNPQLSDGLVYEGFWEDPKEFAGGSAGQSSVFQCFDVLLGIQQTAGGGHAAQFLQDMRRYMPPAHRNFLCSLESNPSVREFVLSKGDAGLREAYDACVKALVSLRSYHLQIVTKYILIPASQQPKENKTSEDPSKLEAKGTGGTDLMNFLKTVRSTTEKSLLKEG

| SMILES | IC50 [µM] |
| --- | --- |
| Cc1ccc(-c2csc3ncc(C(=O)NCCc4ccc5c(c4)OCO5)n23)cc1 | 3.6 |
| O=C(NCc1ccccc1)NCc1cnc2scc(-c3ccc(Br)cc3)n12 | 0.75 |
| COc1ccc(NC(=O)NCc2cnc3scc(-c4ccc(Br)cc4)n23)cc1 | 0.19 |
| CCOC(=O)c1cnc2scc(Cc3ccccc3)n12 | > 100 |
| Cc1ccc(-c2csc3nnc(SCC(=O)Nc4ccc5c(c4)OCO5)n23)cc1 | 3 |
| CCOC(=O)c1cnc2scc(-c3ccc(Br)cc3)n12 | 5.5 |
| O=C(NCc1cnc2scc(-c3ccc(Br)cc3)n12)Nc1ccccc1 | 0.22 |
| COc1cccc(NC(=O)NCc2cnc3scc(-c4ccc(Br)cc4)n23)c1 | 0.16 |
| O=C(NCc1cnc2scc(-c3ccc(Br)cc3)n12)Nc1ccc2c(c1)OCO2 | 0.12 |
| CCOC(=O)c1cnc2sc3ccccc3n12 | > 100 |
| CCOC(=O)c1cnc2scc(-c3ccc(CC)cc3)n12 | 24 |
| CCOC(=O)c1cnc2scc(-c3cccc(C)c3)n12 | > 100 |
| Cc1ccc(-c2csc3ncc(C)n23)cc1 | 1.3 |
| Cc1ccc(-c2csc3ncc(C(=O)NCCc4cccc(Cl)c4)n23)cc1 | 1.9 |
| Cc1ccc(-c2csc3ncc(C(=O)NCCc4ccccc4)n23)cc1 | 3.5 |
| N#Cc1ccc(NC(=O)NCc2cnc3scc(-c4ccc(Br)cc4)n23)cc1 | 0.077 |
| CCOC(=O)c1cnc2scc(-c3ccccc3C)n12 | > 100 |
| CCOC(=O)c1cnc2scc(-c3ccc(OC)cc3)n12 | 56 |
| CCOC(=O)c1cnc2scc(-c3ccc(Cl)cc3)n12 | 8.1 |
| CCOC(=O)c1cnc2scc(-c3ccccc3)n12 | > 100 |
| O=C(NCc1cnc2scc(-c3ccc(Br)cc3)n12)NC1CCCCC1 | 1.8 |
| CCOC(=O)c1cnc2scc(-c3ccc(C)cc3)n12 | 18 |
| CCOC(=O)c1cnc2scc(C3=CCCCC3)n12 | > 100 |
